One series has as its system Chikungunya virus. Kind of series: Antiviral activity against Chikungunya virus 899 infected in african green monkey Vero cells assessed as inhibition of virus-induced cytopathic effect incubated for 6 to 7 days by MTS assay. The format is functional, cell-based. The settings on record: Chikungunya virus, 899, Vero. The procedure, abridged: (§1)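 Serial dilutions in MEM Rega3 with 2% FCS, L-glutamine and bicarbonate, added with 4× virus dilution and Vero cells (25 000 cells/well, subcultured 1:4, grown 7 days). Incubated 6−7 days, 37 °C, 5% CO2. Read-out is 5% MTS for 1.5 h, absorbance 498 nm. Data are percent of controls, EC50 from dose–response curves. Wells with >50% protection checked microscopically for CPE or altered morphology. Multiple independent experiments.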
In general terms: Protection from cytopathic effect is a common read-out in antiviral testing.

Series [1] in a line: Cytotoxicity against african green monkey Vero cells by MTS assay. It is filed as cell-based. The settings on record: chlorocebus sabaeus. The procedure, abridged:
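Vero cells (25 000/well) with serial compound dilutions in MEM Rega3 with 2% FCS, no virus, for 6−7 days at 37 °C, 5% CO2. Overall metabolism read by 5% MTS for 1.5 h, absorbance 498 nm. Uninfected control OD 0.6−0.8. CC50 is the concentration inhibiting metabolism by 50%, from dose–response curves. Multiple independent experiments.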
(In general: Tetrazolium dyes change colour on reduction, which living cells bring about.)

Series [2] can be described thus: Selectivity index, ratio of CC50 for african green monkey Vero cells to EC50 for Chikungunya virus 899. It is filed as toxicity, cell-based. The settings on record: read-out: Ratio CC50/EC50.
Another series deals with Sindbis virus. Kind of series: Antiviral activity against Sindbis virus HRsp infected in african green monkey Vero cells assessed as inhibition of virus-induced cytopathic effect incubated for 6 to 7 days by MTS assay. The format is functional, organism-based. The procedure, abridged: as §1
In a further series the test system is Semliki Forest virus. Kind of series: Antiviral activity against Semliki forest virus infected in african green monkey Vero cells assessed as inhibition of virus-induced cytopathic effect incubated for 6 to 7 days by MTS assay. The format is functional, organism-based. Put shortly: as §1

EC50, CC50 and selectivity ratio data for six molecules are collected here from ChEMBL document CHEMBL2203273, “Prostratin and 12-O-tetradecanoylphorbol 13-acetate are potent and selective inhibitors of Chikungunya virus replication” (J Nat Prod, 2012).

As a reminder, the EC50 is the concentration at which the effect is half-maximal. Broadly, the CC50 is the concentration giving 50% cytotoxicity. Consider `CCCCCCCCCCCCCC(=O)O[C@@H]1[C@@H](C)[C@@]2(O)[C@@H](C=C(CO)C[C@@]3(O)C(=O)C(C)=C[C@@H]23)[C@@H]2C(C)(C)[C@]12OC(C)=O`, for which the EC50 in the series with Chikungunya virus was 2.8 µM. This molecule also yielded a CC50 in series [1] of 5.3 µM. Also, in series [2], the selectivity ratio worked out at 1.9.
Turning to `CCN(CC)CCCC(C)Nc1ccnc2cc(Cl)ccc12` (stereo not given) [CHLOROQUINE], the results for the EC50 with Chikungunya virus, with Sindbis virus and in the series with Semliki Forest virus were 11 µM, 11 µM and 14 µM, respectively. For the same molecule, the midpoint of cytotoxicity in series [1], the CC50, lay at 89 µM.
Turning to `CCCCCCCCCCCCCC(=O)O[C@@H]1[C@@H](C)[C@@]2(O)[C@@H](C=C(CO)C[C@]3(O)C(=O)C(C)=C[C@@H]23)[C@@H]2C(C)(C)[C@]12OC(C)=O` [PHORBOL MYRISTATE ACETATE], the EC50 is 0.0029 µM in the series with Chikungunya virus, 2.2 µM in the series on Sindbis virus and over 162 µM in the series with Semliki Forest virus. Further, in series [1], the midpoint of cytotoxicity, the CC50, lay at 5.7 µM. Besides, in series [2], the selectivity ratio is 1960.
Consider `CC1=C[C@H]2[C@@]3(O)[C@H](C)[C@@H](O)[C@]4(O)[C@H]([C@@H]3C=C(CO)C[C@]2(O)C1=O)C4(C)C` [PHORBOL], for which the EC50 is over 343 µM in the series with Chikungunya virus, over 274 µM in the series with Sindbis virus and over 274 µM in the series with Semliki Forest virus. The molecule further displayed a CC50 in series [1] of over 343 µM. Also, the selectivity ratio in series [2] is over 1.
Take `CC(=O)O[C@@]12C[C@@H](C)[C@@]3(O)[C@@H](C=C(CO)C[C@]4(O)C(=O)C(C)=C[C@@H]34)[C@@H]1C2(C)C` [PROSTRATIN]: the EC50 with Chikungunya virus is 2.6 µM; in the series with Sindbis virus it was over 256 µM; in the series on Semliki Forest virus, over 256 µM. In addition, the CC50 in series [1] was 79 µM. The selectivity ratio in series [2] amounted to 30.3.
Consider `CCCCCCCCCCCC(=O)O[C@@H]1[C@@H](C)[C@@]2(O)[C@@H](C(=O)C(CO)=C[C@]3(O)C(=O)C(C)=C[C@@H]23)[C@@H]2C(C)(C)[C@]12OC(C)=O` [TRIGOWIIN A], for which the concentration giving a half-maximal response (EC50) with Chikungunya virus was determined as 43.5 µM. The CC50 in series [1] is over 100 µM. For the same molecule, in series [2], the selectivity ratio is over 2.3.
